Results taken from ChEMBL document CHEMBL1128708, “Synthesis of alkyl chain-modified ether lipids and evaluation of their in vitro cytotoxicity” (J Med Chem, 1995).

species on record: Rattus norvegicus; test: Maximal non-erythrolytic concentration(MNEC) was measured in erythrocytes from rat citreated blood; format: functional; conditions: not given
Outline: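 Rat citrated-blood erythrocytes washed in HBSS and mixed 9:1 with test solution for 30 min at 37 °C. Lysis read spectrophotometrically at 546 nm. Value reported as the maximal concentration (μM) causing no erythrolysis.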

In the case of `CCCCCCCCC(CCCCCCCC)CCCCCCOCC(COP(=O)([O-])OCC[N+](C)(C)C)OC` (stereo not drawn), the MNEC is reported as >200 µM.
For `CCCCCCCCCCCC(=O)CCCCCCOCC(COP(=O)(O)OC[C@@H](N)C(=O)O)OC` (stereo partly drawn), the MNEC was >200 µM.
With `COC(COCCCCCCCCCCC(=O)c1ccccc1)COP(=O)([O-])OCC[N+](C)(C)C` (stereo not drawn) the MNEC was >200 µM.
With `CCCCCCCCCCCC(CCCCCC)CCCCCCOCC(COP(=O)([O-])OCC[N+](C)(C)C)OC` (stereo not drawn) the MNEC was >200 µM.
In the case of `CCCCCCC(=O)CCCCCCCCCCCOCC(COP(=O)(O)OC[C@@H](N)C(=O)O)OC` (stereo partly drawn), the MNEC is reported as >200 µM.
With `CCCCCCC(CCCCCC)CCCCCCCCCCCOCC(COP(=O)([O-])OCC[N+](C)(C)C)OC` (stereo not drawn) the MNEC was >200 µM.

Going from `CCCCCCC(O)CCCCCCCCCCCOCC(COCCCCC[N+](C)(C)C)OC.[Br-]` (stereo not drawn) to `CCCCCCCCCCCCCCCCCCOCC(COCCCCC[N+](C)(C)C)OC.[Br-]` (stereo not drawn), the MNEC falls from 50 µM to 5 µM (10-fold).

First: CCCCCCCCCCCCCCCCOP(=O)([O-])OCC[N+](C)(C)C [MILTEFOSINE]
Second: CCCCCCCCC(CCCCCCOCC(COP(=O)([O-])OCC[N+](C)(C)C)OC)c1ccccc1 (stereo not drawn)
The MNEC of the first is 2.5-fold lower: 2 µM for the first, 5 µM for the second.

Work on `CCCCC(CCCC)CCCCCCOCC(COP(=O)([O-])OCC[N+](C)(C)C)OC` (stereo not drawn) yielded an MNEC of 20 µM.

system: HL-60; test: Cytotoxicity measured in HL-60 leukemic cells after a 24 hr incubation period.; format: functional, cell-based, Homo sapiens; conditions: Homo sapiens, HL-60, 24 h
Outline: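 HL-60 cells kept in RPMI-1640 with 5% heat-inactivated FCS, penicillin/streptomycin and 2 mM L-glutamine, >90% viable before use. 10^6 cells/mL exposed 24 h to 2.5–160 μM (twofold steps). Viability by trypan blue exclusion, as % viable cells versus total control cells. IC50 taken as the concentration giving 50% mortality. Two experiments in triplicate; compounds with IC50 >30 μM tested once.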

`CCCCCCCCC(CCCCCCCC)CCCCCCOCC(COP(=O)([O-])OCC[N+](C)(C)C)OC` (stereo not drawn) and `CCCCCCCCCCCC(CCCCCC)CCCCCCOCC(COP(=O)([O-])OCC[N+](C)(C)C)OC` (stereo not drawn) are within 1.5-fold of each other in IC50: 52 µM for the first, 50 µM for the second.

Compared with `CCCCCCCCCCCC(=O)CCCCCCOCC(COP(=O)(O)OC[C@@H](N)C(=O)O)OC` (stereo partly drawn), `CCCCCCC(=O)CCCCCCCCCCCOCC(COP(=O)(O)OC[C@@H](N)C(=O)O)OC` (stereo partly drawn) is lower in IC50: > 160 µM for the first, 30 µM for the second. The second is the more potent here.

First: COC(COCCCCCCCCCCC(=O)c1ccccc1)COP(=O)([O-])OCC[N+](C)(C)C (stereo not drawn)
Second: CCCCCCCCC(CCCCCCOCC(COP(=O)([O-])OCC[N+](C)(C)C)OC)c1ccccc1 (stereo not drawn)
The IC50 of the first is higher: > 160 µM for the first, 30.7 µM for the second. The second is the more potent here.

Going from `CCCCCCC(O)CCCCCCCCCCCOCC(COCCCCC[N+](C)(C)C)OC.[Br-]` (stereo not drawn) to `CCCCCCCCCCCCCCCCCCOCC(COCCCCC[N+](C)(C)C)OC.[Br-]` (stereo not drawn), the IC50 falls from 25.6 µM to 8 µM (3.2-fold). The second is the more potent here.

Going from `CCCCCCCCCCCCCCCCOP(=O)([O-])OCC[N+](C)(C)C` [MILTEFOSINE] to `CCCCCCC(CCCCCC)CCCCCCCCCCCOCC(COP(=O)([O-])OCC[N+](C)(C)C)OC` (stereo not drawn), the IC50 rises from 20.4 µM to 46 µM (2.3-fold). The first is the more potent here.

`CCCCC(CCCC)CCCCCCOCC(COP(=O)([O-])OCC[N+](C)(C)C)OC` (stereo not drawn) showed an IC50 of 54 µM.

system: not listed separately; test: Partition coefficient (logP); format: physicochemical; conditions: octanol/water
Outline: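 Calculated rather than measured, for the C-1 chain including the ether O atom, by the Viswanadhan atom-based method.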

`CCCCCCCCCCCC(CCCCCC)CCCCCCOCC(COP(=O)([O-])OCC[N+](C)(C)C)OC` (stereo not drawn) and `CCCCCCC(CCCCCC)CCCCCCCCCCCOCC(COP(=O)([O-])OCC[N+](C)(C)C)OC` (stereo not drawn) are the same in logP: 9.08 for the first, 9.08 for the second.

same assay, conditions: octanol/water; read-out: logP

Compared with `CCCCCCCCC(CCCCCCCC)CCCCCCOCC(COP(=O)([O-])OCC[N+](C)(C)C)OC` (stereo not drawn), `CCCCC(CCCC)CCCCCCOCC(COP(=O)([O-])OCC[N+](C)(C)C)OC` (stereo not drawn) is lower in logP: 8.68 for the first, 5.51 for the second.

First: COC(COCCCCCCCCCCC(=O)c1ccccc1)COP(=O)([O-])OCC[N+](C)(C)C (stereo not drawn)
Second: CCCCCCCCC(CCCCCCOCC(COP(=O)([O-])OCC[N+](C)(C)C)OC)c1ccccc1 (stereo not drawn)
The logP of the first is lower: 4.29 for the first, 7.13 for the second.
